Data taken from ChEMBL document CHEMBL1136530, “Synthesis, stereochemical assignment and biological activity of a novel series of C-4" modified aza-macrolides” (2003).
≈ marks a conversion by molar mass, not a printed value.

Key:
Format in all cases: functional
Escherichia coli = test: Minimum inhibitory concentration against Escherichia coli
Mus musculus = test: In vivo effective dose against Pasteurella multocida infection in mouse
Method in brief: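 Mice infected with P. multocida serotype 5A. Subcutaneous dosing 0.5 h post-infection at 5 to 80 mg/kg. ED50 calculated from the number of mice surviving four days after infection.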

Pasteurella multocida = test: Minimum inhibitory concentration against Pasteurella multocida
Method in brief: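 P. multocida strain 59A0067 (turkey origin), grown overnight on BHI plates; colonies in saline at OD625 0.09 (0.5 McFarland), diluted 1:100 in BHI broth. Two-fold serial dilutions in BHI microdilution, about 5×10⁵ cfu/mL final, 37 °C for 18 h. MIC is the lowest concentration with A600 ≤ 0.025.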

## CC[C@H]1OC(=O)[C@H](C)[C@@H](O[C@H]2C[C@@](C)(OC)[C@@](O)(C#CCOC)[C@H](C)O2)[C@H](C)[C@@H](O[C@@H]2O[C@H](C)C[C@H](N(C)C)[C@H]2O)[C@](C)(O)C[C@@H](C)CN[C@H](C)[C@@H](O)[C@]1(C)O
Escherichia coli
  MIC: 3.13 µg/mL (≈ 3.9 µM)
Mus musculus
  ED50: 20 mg/kg
Pasteurella multocida
  MIC: 0.2 µg/mL (≈ 0.249 µM)
